# Columns and labels:
# Adenosine receptor A1 [1] = biological target: T1, Adenosine receptor A1 (Rattus norvegicus, UniProt P25099); experiment: Binding affinity against adenosine A1 receptor using [3H]DPCPX in rat cortical membranes in the absence of GTP; type: cell membranes
# T1 sequence (P25099 whole entry): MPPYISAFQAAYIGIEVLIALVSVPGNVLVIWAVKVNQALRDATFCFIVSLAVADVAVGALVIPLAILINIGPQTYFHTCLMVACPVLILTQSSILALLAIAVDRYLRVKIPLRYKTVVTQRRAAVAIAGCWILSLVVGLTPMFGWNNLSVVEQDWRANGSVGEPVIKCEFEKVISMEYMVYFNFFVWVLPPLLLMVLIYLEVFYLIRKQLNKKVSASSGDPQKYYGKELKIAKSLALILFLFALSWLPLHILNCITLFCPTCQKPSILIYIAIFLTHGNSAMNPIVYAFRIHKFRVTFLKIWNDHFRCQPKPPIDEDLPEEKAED
# In short: (§1)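 Rat cortical membranes, pre-incubated with 2 units/mL ADA at 37 °C before storage; protein by BCA. Nonspecific binding defined with 10 µM R-PIA. Line 1 run without GTP, line 2 with 1 mM GTP. Ki values are means of three independent experiments in duplicate unless otherwise noted.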
# [2] = biological target: T2, Adenosine receptor A1 (Rattus norvegicus) (UniProt P25099); experiment: Intrinsic activity for maximum stimulation of [35S]GTP-gamma-S, binding to adenosine A1 receptor in rat brain membranes; type: functional, cell membranes
# T2 sequence (whole entry): T1 sequence (P25099 whole entry)
# In short: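 Rat brain membranes incubated with the agonist and [35S]GTPγS; nonspecific binding defined with 10 μM unlabelled GTPγS. Read-out is the maximal level of G protein activation by [35S]GTPγS binding, given ± SEM, with EC50 derived from the stimulation curves; n = 3-9.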
# Adenosine receptor A1 [3] = biological target: T1, Adenosine receptor A1; experiment: Effective concentration for [35S]GTP-gamma-S, binding to adenosine A1 receptor in rat brain membranes; type: functional, cell membranes
# In short: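 Stimulation of [35S]GTPγS binding in rat brain membranes (same preparation as binding); nonspecific binding defined with 10 µM unlabeled GTPγS.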
# Adenosine receptor A1 [4] = biological target: T1, Adenosine receptor A1; experiment: Binding affinity against adenosine A1 receptor using [3H]DPCPX in rat cortical membranes in the presence of GTP.; type: cell membranes; in short: as §1
# Adenosine receptor A2a = Adenosine receptor A2a (Rattus norvegicus, UniProt P30543); experiment: Binding affinity against Adenosine A2A receptor using [3H]-CGS- 21680 as the radioligand in rat striatal membranes; type: cell membranes, Striatum, Membrane
# Sequence of Adenosine receptor A2a (P30543 whole entry): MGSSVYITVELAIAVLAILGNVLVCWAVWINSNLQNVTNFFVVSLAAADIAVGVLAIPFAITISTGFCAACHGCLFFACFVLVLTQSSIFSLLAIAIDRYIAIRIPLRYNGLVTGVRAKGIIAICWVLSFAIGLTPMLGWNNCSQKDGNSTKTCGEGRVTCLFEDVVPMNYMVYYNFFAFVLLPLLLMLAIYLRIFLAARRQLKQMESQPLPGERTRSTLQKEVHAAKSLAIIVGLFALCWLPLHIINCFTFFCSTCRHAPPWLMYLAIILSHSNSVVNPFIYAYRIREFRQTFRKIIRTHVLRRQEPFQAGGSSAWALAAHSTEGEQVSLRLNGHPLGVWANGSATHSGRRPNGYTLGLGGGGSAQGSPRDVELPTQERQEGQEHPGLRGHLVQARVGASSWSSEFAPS
Ki (Adenosine receptor A1 [1]) [nM],Activity [2] [%],EC50 (Adenosine receptor A1 [3]) [nM],Ki (Adenosine receptor A1 [4]) [nM],Ki (Adenosine receptor A2a) [nM],SMILES
4640,73,13900,14300,14500,CCCNC[C@H]1O[C@@H](n2cnc3c(NC4CCCC4)ncnc32)[C@H](O)[C@@H]1O
45,65.6,127,130,19000,CCSC[C@H]1O[C@@H](n2cnc3c(NC4CCCC4)ncnc32)[C@H](O)[C@@H]1O
59,40.2,99,199,13500,CSC[C@H]1O[C@@H](n2cnc3c(NC4CCCC4)ncnc32)[C@H](O)[C@@H]1O
440,96.4,1330,2600,45500,CNC[C@H]1O[C@@H](n2cnc3c(NC4CCCC4)ncnc32)[C@H](O)[C@@H]1O
,100,,,,OC[C@H]1O[C@@H](n2cnc3c(NC4CCCC4)ncnc32)[C@H](O)[C@@H]1O
41,85.3,189,149,10300,CC(C)CSC[C@H]1O[C@@H](n2cnc3c(NC4CCCC4)ncnc32)[C@H](O)[C@@H]1O
2410,,,8560,42500,CCNC[C@H]1O[C@@H](n2cnc3c(NC4CCCC4)ncnc32)[C@H](O)[C@@H]1O
76,84.1,384,222,18800,CCCSC[C@H]1O[C@@H](n2cnc3c(NC4CCCC4)ncnc32)[C@H](O)[C@@H]1O
9.5,88,26,61.5,8750,O[C@@H]1[C@H](O)[C@@H](CCl)O[C@H]1n1cnc2c(NC3CCCC3)ncnc21

SMILES,Ki (Adenosine receptor A1 [1]) [nM],Activity [2] [%],EC50 (Adenosine receptor A1 [3]) [nM],Ki (Adenosine receptor A1 [4]) [nM],Ki (Adenosine receptor A2a) [nM]
C[Se]C[C@H]1O[C@@H](n2cnc3c(NC4CCCC4)ncnc32)[C@H](O)[C@@H]1O,76,50.3,225,166,11300
